Compound activity deposited in PubChem BioAssay by Johns Hopkins Ion Channel Center.
An excerpt weighted towards active compounds, which were near 3.5% of everything screened.
MrgX1 allo act = positive allosteric modulators of MrgX1, primary screen, HEK293 cells, Fluo-4 calcium flux | FDSS; stronger effect = higher value | B-score at 10 µM | Mas-related G-protein coupled receptor member X1 (Homo sapiens), Q96LB2 | actives 0.63% (n = 310,000);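 active = plate-corrected calcium response at least 3 library SD above typical, normal starting fluorescence, not activating the receptor alone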;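 note: compound read alongside a low EC10 to EC30 dose of BAM8-22 agonist; peak minus trough fluorescence over baseline measured at the second addition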
Target sequence (Q96LB2 whole entry, looked up): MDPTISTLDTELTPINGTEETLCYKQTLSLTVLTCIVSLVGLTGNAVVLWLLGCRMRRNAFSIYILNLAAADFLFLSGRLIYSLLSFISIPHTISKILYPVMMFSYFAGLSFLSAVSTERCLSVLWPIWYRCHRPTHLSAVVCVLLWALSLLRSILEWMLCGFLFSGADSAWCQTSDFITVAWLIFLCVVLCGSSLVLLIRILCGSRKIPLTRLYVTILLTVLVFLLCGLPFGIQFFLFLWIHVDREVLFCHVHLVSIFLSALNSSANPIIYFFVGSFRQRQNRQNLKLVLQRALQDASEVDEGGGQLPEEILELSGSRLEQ
RGS4 act = RGS4 potentiators or activators, primary screen, cell-based, HEK293 M3R inducible RGS4, calcium flux | carbachol calcium flux Fluo4; stronger effect = lower value | B-score at 10 µM | actives 0.92% (n = 310,000);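 active = B-score of the integrated calcium signal more than 4 SD below the library mean, with starting fluorescence not abnormally high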;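 note: negative B-score means reduced calcium response which marks RGS4 activation or potentiation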
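System – HEK293 FlpIn-TREx cells, stable M3R, doxycycline-inducible RGS4 · Reagent – ECmax carbachol challenge · Times – compound preincubation 20 min at room temperature before agonist · Technique – Fluo4 fluorescence kinetic imaging of calcium · Measure – B score of integrated Fluo4 ratio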
MrgX1 antag = antagonists of human MrgX1 receptor, primary screen, HEK293 cells, Fluo-4 calcium flux. actives 1.3% (n = 310,000). AID 588676, 2011. Mas-related G-protein coupled receptor member X1 (Homo sapiens), Q96LB2. BAM8-22 antagonism; stronger effect = lower value. B-score at 10 µM;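 active = calcium-response B-score plate-corrected more than 3 library SD below zero, starting fluorescence within 5 deviations, no agonist response on first addition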;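 note: peak minus trough fluorescence over baseline after final BAM8-22 challenge near maximal dose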
MrgX1 ag = agonists of human MrgX1 receptor, primary screen, HEK293 cells, Fluo-4 calcium flux | Fluo-4 calcium fluorescence, agonist mode; stronger effect = higher value | AID 588627, 2011 | Mas-related G-protein coupled receptor member X1 (Homo sapiens), Q96LB2 | B-score at 10 µM | actives 0.44% (n = 310,000);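 active = calcium response B-score plate-corrected fluorescence ratio at least 3 library SD, with starting fluorescence B-score inside 5 SD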
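Assay system: MrgX1-expressing HEK293 cells / Amount: fifteen thousand cells per well / Doses: test compound in the initial addition of three / Timing: cells plated overnight, dye loaded 0.5 h 37 °C, 0.5 h room temperature / Technique: kinetic calcium dye fluorescence, Fluo-4 NW / Control set: positive and negative controls per plate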
RGS4 inh = RGS4 inhibitors, primary screen, cell-based, HEK293 M3R inducible RGS4, calcium flux | Fluo-4 calcium flux; stronger effect = higher value; triggered by carbachol at its EC20 | actives 0.45% (n = 310,000) | B-score at 10 µM | Regulator of G-protein signaling 4 (Homo sapiens), P49798;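 active = B-score, a plate-corrected calcium signal, over three deviations above library mean, with baseline fluorescence within five deviations of library mean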;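 note: RGS4 expression induced by doxycycline in cells with stable M3 receptor; B-score is computed from the integrated fluorescence ratio over baseline after carbachol; higher B-score means a larger calcium signal and so more RGS4 inhibition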
Target sequence (P49798 whole entry, looked up): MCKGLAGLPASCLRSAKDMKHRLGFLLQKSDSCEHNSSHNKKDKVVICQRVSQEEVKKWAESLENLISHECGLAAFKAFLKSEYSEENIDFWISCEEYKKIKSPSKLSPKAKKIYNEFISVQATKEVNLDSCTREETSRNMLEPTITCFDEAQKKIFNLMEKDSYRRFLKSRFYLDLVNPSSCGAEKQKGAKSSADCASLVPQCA
MrgX1 ant reconf = MrgX1 receptor antagonists, duplicate retest, confirmation, HEK293 cells, Fluo-4 calcium flux; shares compounds with MrgX1 antag; BAM8-22 calcium flux; stronger effect = lower value; remaining BAM8-22 calcium response % of control (stronger effect = lower value), % at 10 µM; actives 19% (n = 2,300); AID 602420, 2012;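 active = remaining agonist calcium response no higher than 100% minus 3 SD of agonist-only control wells, with starting fluorescence near control levels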;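 note: agonist BAM8-22 given at a near maximal EC90 to ECmax level; peak minus minimum fluorescence divided by baseline after agonist addition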
HEK293 Ca flux = nonspecific calcium signal in parental HEK293, confirmation, counter-screen for MrgX1 antagonist project, parental HEK293 cells, Fluo-4 calcium flux; shares compounds with MrgX1 antag; Fluo-4 calcium fluorescence, FDSS; fluorescence ratio F(max-min)/F0 at 10 µM; actives 2% (n = 4,000); AID 624111, 2012;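 active = duplicate-averaged calcium fluorescence ratio at least three times the standard deviation of buffer wells, a nonspecific response in parental cells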
HEK293 Ca counter = calcium response in parental HEK293 cells, primary screen, counter-screen for MrgX1 allosteric activator project, cell-based, Fluo-4 calcium flux, duplicate. Fluo-4 fluorescence ratio; stronger effect = higher value. fluorescence ratio F(max-min)/F0 at 10 µM. actives 0.4% (n = 4,000). AID 624114, 2012. shares compounds with MrgX1 antag;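 active = calcium fluorescence ratio, averaged over duplicates, at least 3 SD of the buffer-well ratio, meaning a nonspecific response in receptor-free cells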;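 note: untransfected parental HEK293 lacking MrgX1 used as counterscreen for MrgX1 allosteric activators; fluorescence change taken during the second addition on a kinetic imager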
HEK293 Ca cntr2 = calcium response in parental HEK293 cells, primary screen, counter-screen for MrgX1 agonist project, cell-based, Fluo-4 calcium flux, duplicate, agonist mode | fluorescence ratio F(max-min)/F0 at 10 µM | Fluo-4 calcium fluorescence (FDSS); stronger effect = higher value | AID 624115, 2012 | actives 8.7% (n = 4,000) | shares compounds with MrgX1 antag;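 active = calcium fluorescence ratio at least three times the spread of buffer wells, meaning a non-specific response in parental cells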
* hit, by the source's call; i = inactive; . = no result given; ! = not active in a repeat.

SMILES	MrgX1 allo act	RGS4 act	MrgX1 antag	MrgX1 ag	RGS4 inh	MrgX1 ant reconf	HEK293 Ca flux	HEK293 Ca counter	HEK293 Ca cntr2
COCCNC(=O)C1CC(c2ccccc2C(F)(F)F)=NO1 (configuration not stated)	i	i	i	i	i	.	.	.	.
O=C(Nc1ccc(C(=O)OC[C@@H]2CCCN3CCCC[C@H]23)cc1)c1cccc(Br)c1	i	i	i	i	i	.	.	.	.
Cc1cccc(C(=O)OCC(=O)N(CC(C)C)c2c(N)n(Cc3ccccc3)c(=O)[nH]c2=O)c1O	i	i	i	i	i	.	.	.	.
COCCCNC(=S)N1CCN(c2nc(C)nc3sc4c(c23)CCCC4)CC1	i	i	-6.6*	i	i	i	i	i	i
COc1ccccc1NC(=O)C1=C(C)Nc2nc(-c3cccs3)nn2C1c1cccnc1 (configuration not stated)	i	i	-5.2*	i	i	i	i	i	i
O=C1CSC(c2cccc([N+](=O)[O-])c2)N1CCc1ccccc1 (configuration not stated)	i	i	i	i	i	.	.	.	.
CCOC(=O)CC1C(=O)NCCN1Cc1cccc(C(F)(F)F)c1 (configuration not stated)	i	i	-4.7*	i	i	i	i	i	i
CC(C)(C)C1CCc2c(C(=O)N/N=C/c3cccs3)csc2C1 (configuration not stated)	i	i	i	i	i	.	.	.	.
Cc1oc(-c2ccc3ccccc3c2)nc1CN(C)C(C)c1ccncn1 (configuration not stated)	i	i	i	i	i	.	.	.	.
C#CCOCCOCCOCCNc1nc(N2CCN(C(=O)CCCCCCCCCCNC(=O)Cn3cc(C[C@@H](C)O)nn3)CC2)nc(N2CCN(C(=O)CCCCCCCCCCNC(=O)[C@@H]([C@H](C)O)n3cc(C)nn3)CC2)n1	i	.	i	i	.	.	.	.	.
COc1ccccc1-c1nnc(SCC(=O)OC(C)C)o1	i	i	-6.6*	i	i	i	i	i	i
Cc1ccccc1Cn1ccc(NC(=O)c2nc3ncccn3n2)n1	i	.	-5.7*	i	.	i	i	i	i
O=C(CSc1nc2ccccc2c(=O)n1-c1ccccc1)c1c[nH]c2ccccc12	i	i	-6*	i	i	i	i	i	i
Cc1ccc(C)c(N2CCN(S(=O)(=O)c3csc(C(N)=O)c3)CC2)c1	i	i	i	i	i	.	.	.	.
COC(=O)[C@]1(C)N[C@H](c2ccc(SC3CCCCC3)cc2)[C@@H]2C(=O)N(C)C(=O)[C@@H]21	i	i	-7.9*	i	i	i	i	i	i
C#CCOCCOCCOCCNc1nc(N2CCN(C(=O)CCCCCCCCCCNC(=O)[C@H]([C@@H](C)CC)n3cc(CCCCCN)nn3)CC2)nc(N2CCN(C(=O)CCCCCCCCCCNC(=O)[C@H](CCCCN)n3cc(CCCC(=O)O)nn3)CC2)n1	i	.	i	i	.	.	.	.	.
O=C(NCc1ccccc1)c1c[nH]c2cc3c(cc2c1=O)OCCO3	i	i	-5.5*	i	i	i	i	i	i
CCc1c(C)nc(SCC(=O)c2ccc(C)c(C)c2)[nH]c1=O	i	i	-7*	i	i	i	i	i	i
O=C(O)CCSc1ccc2ccccc2n1	i	i	-6.7*!	i	i	i	i	i	i
CCOc1cc(S(=O)(=O)NCc2ccncc2)c(C)cc1C	i	i	i	i	i	.	.	.	.
O=C1CSc2ccc(S(=O)(=O)CCC(=O)NC3CCCCC3)cc2N1	i	i	i	i	i	.	.	.	.
Cc1cc(C)c2c(n1)SCC(=O)N2CC(=O)Nc1ccccc1Cl	i	i	i	i	i	.	.	.	.
CCOC(=O)N1CCN(C(=O)c2ccccc2N(Cc2ccccc2)S(=O)(=O)c2ccccc2)CC1	i	i	i	i	i	.	.	.	.
Cc1ccc(-c2nnc(SCC(N)=O)n2C)cc1	i	i	-4.9*	i	i	i	i	i	i
COc1ccc(OC)c(CNS(=O)(=O)c2cn(C)cn2)c1	i	i	-4.5*	i	i	i	i	i	i
SMILES	MrgX1 allo act	RGS4 act	MrgX1 antag	MrgX1 ag	RGS4 inh	MrgX1 ant reconf	HEK293 Ca flux	HEK293 Ca counter	HEK293 Ca cntr2
O=C(O)c1ccc(N2CCc3ccccc32)c([N+](=O)[O-])c1	i	i	i	i	i	.	.	.	.
O=C(NCc1ccco1)c1cnn2c(C(F)(F)F)cc(-c3ccccc3)nc12	i	i	-4.7*	i	i	i	i	i	i
CCOC(=O)CSC1=C(C#N)C(c2ccccc2Cl)C(C(=O)OC)C(=O)N1 (configuration not stated)	i	i	-4.8*	i	i	i	i	i	i
CN=c1nc(-c2ccccc2)n(-c2ccccc2)s1	i	.	-4.9*	i	.	i	i	i	i
CN(C)S(=O)(=O)c1ccc(C(=O)Nc2ccc(S(=O)(=O)NC3=NCCCCC3)cc2)cc1	i	i	-7.5*	i	i	i	i	i	i
CC(/C=N/NC(=O)Cn1cnc2ccccc21)=C\c1ccccc1	i	i	i	i	i	.	.	.	.
Cn1c(-c2c(N)n(CCCc3ccccc3)c3nc4ccccc4nc23)nc2ccccc21	.	i	.	.	i	.	.	.	.
Cc1noc(/C=C/N(C)C)c1S(=O)(=O)N1CCCC(C(=O)Nc2ccccc2F)C1 (configuration not stated)	i	i	i	i	i	.	.	.	.
Cc1cc(C)c(C#N)c(SC(F)F)n1	i	i	i	i	i	.	.	.	.
O=C1c2ccccc2C(Nc2ccc(S(=O)(=O)N3CCCCC3)cc2)N1Cc1ccco1 (configuration not stated)	i	i	-7.9*	i	i	i	i	i	i
